Where a name gives a salt, the structure may show the parent alone. Read-outs that look alike come from different tables or passages of the source. Marks after values point to notes of the source that are not given here.
Experiments:
[1] = cited from earlier work
[2] = test system: CYP2D6; conditions: read-out: CYP2D6 Ki; competitive inhibition type, in vitro; cited from earlier work
[3] = test system: UGT1A9; conditions: M-1 glucuronidation; cited from earlier work
[4] = test system: UGT1A4; conditions: M-1 glucuronidation; cited from earlier work
[5] = Observed clinical pharmacokinetics after oral sarpogrelate hydrochloride; type: in vivo, human
[6] = target: T1, BCRP (Homo sapiens, UniProt Q9UNQ0); type: cell-based; conditions: for Permeability Papp,AB of prazosin / Permeability Papp,BA of prazosin / Inhibition (%): MDCK-II-BCRP; for Permeability Papp,AB of prazosin / Permeability Papp,BA of prazosin: prazosin 10 μM, mean ± SD (n=3); for Inhibition (%): prazosin transport; for inhibition of BCRP-mediated prazosin transport: all tested concentrations up to 10 μM
T1 sequence (Q9UNQ0 1-655): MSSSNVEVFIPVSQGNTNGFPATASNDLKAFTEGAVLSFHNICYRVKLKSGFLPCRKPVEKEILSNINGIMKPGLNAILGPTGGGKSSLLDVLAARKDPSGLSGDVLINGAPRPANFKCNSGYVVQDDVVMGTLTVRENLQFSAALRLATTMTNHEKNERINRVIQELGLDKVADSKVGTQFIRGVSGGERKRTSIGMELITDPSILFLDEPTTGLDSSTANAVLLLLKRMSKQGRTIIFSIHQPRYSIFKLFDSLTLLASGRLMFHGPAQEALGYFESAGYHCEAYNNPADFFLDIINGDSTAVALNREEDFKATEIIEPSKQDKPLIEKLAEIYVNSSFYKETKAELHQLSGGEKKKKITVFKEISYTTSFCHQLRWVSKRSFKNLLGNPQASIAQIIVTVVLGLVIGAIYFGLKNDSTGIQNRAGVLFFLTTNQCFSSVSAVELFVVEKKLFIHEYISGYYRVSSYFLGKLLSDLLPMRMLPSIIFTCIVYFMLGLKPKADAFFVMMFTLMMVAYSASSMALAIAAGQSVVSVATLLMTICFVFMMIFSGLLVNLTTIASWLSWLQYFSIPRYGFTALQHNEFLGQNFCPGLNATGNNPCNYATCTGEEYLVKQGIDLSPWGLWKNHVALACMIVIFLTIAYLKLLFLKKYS

[7] = cited from earlier work; remark: listed apart in the source
[8] = test system: MDCK-II-P-gp cells; experiment: MTT cytotoxicity assay in MDCK-II-P-gp cells; type: cell-based, canine; conditions: 1 hour incubation, highest drug concentration tested (10 μM)
[9] = Metabolic stability in pooled human liver microsomes for CLint; type: in vitro ADME; conditions: for microsomal CLint at 400 nM: human, pooled human liver microsomes
Summary of the method: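 Preincubated 5 min at 37°C, then incubated with 400 nM substrate up to 60–90 min. Run in duplicate, analysed by LC-MS/MS as % remaining vs time 0. t1/2 from initial log-linear slope; CLint = (0.693/t1/2)×(incubation volume/microsomal protein).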

[10] = target: P-gp (Homo sapiens, UniProt P08183); type: cell-based; conditions: for Permeability Papp,AB of loperamide / Permeability Papp,BA of loperamide / Inhibition (%): MDCK-II-P-gp; for Permeability Papp,AB of loperamide / Permeability Papp,BA of loperamide: loperamide 10 μM, mean ± SD (n=3); for Inhibition (%): loperamide transport
[11] = test system: MDCK-II-BCRP cells; experiment: MTT cytotoxicity assay in MDCK-II-BCRP cells; type: cell-based, canine; conditions: 1 hour incubation, highest drug concentration tested (10 μM)
[12] = test system: UGT2B7; conditions: M-1 glucuronidation; cited from earlier work
[13] = test system: CYP2D6; conditions: cited from earlier work
[14] = test system: CYP2D6; conditions: single coadministration with sarpogrelate hydrochloride 100 mg; cited from earlier work
[15] = cited from earlier work; remark: listed apart in the source
[16] = PBPK input parameters predicted, defaulted, optimized or assumed in Simcyp; parameters: species or system human; conditions: Assumed from Reference 21
[17] = Metabolic stability of sarpogrelate in human intestinal microsomes; type: in vitro ADME; conditions: sarpogrelate 400 nM, 60-minute incubation; data not shown
[18] = Metabolic stability of sarpogrelate in human blood; type: in vitro ADME; conditions: sarpogrelate 400 nM, 60-minute incubation; data not shown
[19] = MTT cytotoxicity assay in MDCK-II-P-gp cells; type: cell-based, canine; conditions: dog
[20] = high solubility and permeability profile; cited from earlier work
[21] = MTT cytotoxicity assay in MDCK-II-BCRP cells; type: cell-based, canine; conditions: dog
[22] = multiple doses 100 mg tid for 1 day
[23] = observed, single oral 100 mg sarpogrelate hydrochloride, median (range), ref 20
[24] = single oral 100 mg sarpogrelate hydrochloride
[25] = human, MDCK-II-BCRP cell monolayer, probe prazosin (10 µM)
[26] = human, MDCK-II-P-gp cell monolayer, probe loperamide (10 µM)

Sequence of P-gp (P08183 whole entry): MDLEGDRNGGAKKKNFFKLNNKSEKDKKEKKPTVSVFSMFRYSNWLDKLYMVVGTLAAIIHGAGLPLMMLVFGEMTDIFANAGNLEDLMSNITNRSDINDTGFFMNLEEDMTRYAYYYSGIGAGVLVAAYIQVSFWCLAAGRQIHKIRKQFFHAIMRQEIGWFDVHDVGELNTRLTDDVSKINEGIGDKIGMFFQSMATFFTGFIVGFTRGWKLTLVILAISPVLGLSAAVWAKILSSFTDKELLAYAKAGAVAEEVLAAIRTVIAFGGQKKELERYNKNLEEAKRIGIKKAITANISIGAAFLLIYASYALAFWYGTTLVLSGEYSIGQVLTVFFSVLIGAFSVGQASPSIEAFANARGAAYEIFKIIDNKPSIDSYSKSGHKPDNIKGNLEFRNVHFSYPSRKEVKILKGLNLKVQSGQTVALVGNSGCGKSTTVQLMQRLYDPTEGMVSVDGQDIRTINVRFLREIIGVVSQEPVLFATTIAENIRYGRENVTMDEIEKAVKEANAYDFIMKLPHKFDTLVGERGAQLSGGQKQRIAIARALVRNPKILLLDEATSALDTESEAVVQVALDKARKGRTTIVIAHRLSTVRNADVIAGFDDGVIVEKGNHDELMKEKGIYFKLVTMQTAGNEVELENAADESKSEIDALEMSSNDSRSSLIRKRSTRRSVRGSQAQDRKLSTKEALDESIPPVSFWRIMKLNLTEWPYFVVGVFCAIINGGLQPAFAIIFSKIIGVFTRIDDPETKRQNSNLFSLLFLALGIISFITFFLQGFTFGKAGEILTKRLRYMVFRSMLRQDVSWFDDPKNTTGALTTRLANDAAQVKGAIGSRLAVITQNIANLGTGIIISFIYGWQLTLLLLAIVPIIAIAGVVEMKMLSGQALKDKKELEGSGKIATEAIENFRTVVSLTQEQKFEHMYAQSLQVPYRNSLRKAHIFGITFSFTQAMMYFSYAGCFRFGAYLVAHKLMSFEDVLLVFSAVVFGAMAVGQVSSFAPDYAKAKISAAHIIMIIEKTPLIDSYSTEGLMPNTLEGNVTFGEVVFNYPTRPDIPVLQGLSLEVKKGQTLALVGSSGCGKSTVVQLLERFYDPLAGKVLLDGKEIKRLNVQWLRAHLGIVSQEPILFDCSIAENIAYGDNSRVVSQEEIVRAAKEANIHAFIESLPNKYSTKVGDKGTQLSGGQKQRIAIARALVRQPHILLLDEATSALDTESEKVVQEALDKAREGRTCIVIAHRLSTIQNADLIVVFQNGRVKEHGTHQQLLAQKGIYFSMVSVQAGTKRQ

COc1cccc(CCc2ccccc2OC[C@H](O)CN(C)C)c1 (racemic) [M-1, (R,S)-1-{2-[2-(3-methoxyphenyl)ethyl]-phenoxy}-3-(dimethylamino)-2-propanol]
observed values of AUC0–24 h (range across studies) [1, 22]: 246.2 to 267.2 ng·h/mL | Tmax [1, 23]: 1.0 (0.33–1.5) ^a hours | Ki [2]: 120 nM | CLint by rUGT1A9 [3]: 1.30 μL/min/mg protein | CLint by rUGT1A4 [4]: 0.63 μL/min/mg protein | observed ratio of AUC of M-1 to sarpogrelate ([5]; single oral 100 mg sarpogrelate hydrochloride, observed clinical data): 0.139 | Permeability Papp,AB of prazosin ([6]; inhibitor 0.2 µM): 0.891±0.0355 ×10^−6 cm/s | Permeability Papp,BA of prazosin ([6]; inhibitor 0.2 µM): 3.42±0.0237 ×10^−6 cm/s | Permeability Papp,AB of prazosin ([6]; inhibitor 2 µM): 0.813±0.0547 ×10^−6 cm/s | Permeability Papp,BA of prazosin ([6]; inhibitor 2 µM): 3.31±0.0467 ×10^−6 cm/s | Permeability Papp,AB of prazosin ([6]; inhibitor 10 µM): 0.811±0.0111 ×10^−6 cm/s | Permeability Papp,BA of prazosin ([6]; inhibitor 10 µM): 3.32±0.0139 ×10^−6 cm/s | Inhibition (%) ([6]; inhibitor 0.2 µM): 0.380% | Inhibition (%) ([6]; inhibitor 2 µM): 0.771% | Inhibition (%) ([6]; inhibitor 10 µM): 0.381% | inhibition of BCRP-mediated prazosin transport [6]: did not inhibit | fup (fraction unbound in plasma) [7]: 0.03 | cell viability (MTT assay) [8]: > 97% | Additional CLint in HLM (NADPH generating system) ([9]; 400 nM M-1 in HLM with NADPH generating system): 150 μL/min/mg protein | Permeability Papp,AB of loperamide ([10]; inhibitor 0.2 µM): 0.0894±0.0188 ×10^−6 cm/s | Permeability Papp,BA of loperamide ([10]; inhibitor 0.2 µM): 1.95±0.0443 ×10^−6 cm/s | Permeability Papp,AB of loperamide ([10]; inhibitor 2 µM): 0.0822±0.0192 ×10^−6 cm/s | Permeability Papp,BA of loperamide ([10]; inhibitor 2 µM): 1.84±0.0249 ×10^−6 cm/s | Permeability Papp,AB of loperamide ([10]; inhibitor 10 µM): 0.104±0.0243 ×10^−6 cm/s | Permeability Papp,BA of loperamide ([10]; inhibitor 10 µM): 1.95±0.0403 ×10^−6 cm/s | Inhibition (%) ([10]; inhibitor 0.2 µM): 2.00% | Inhibition (%) ([10]; inhibitor 2 µM): 7.82% | Inhibition (%) ([10]; inhibitor 10 µM): 2.91% | inhibition of P-gp-mediated loperamide transport ([10]; all tested concentrations up to 10 μM): < 10% | cell viability (MTT assay) [11]: > 97% | CLint by rUGT2B7 [12]: 0.32 μL/min/mg protein

CNCCCN1c2ccccc2CCc2ccccc21 [Desipramine, desipramine]
metabolized fraction by CYP2D6 [13]: 0.88

COCCc1ccc(OCC(O)CNC(C)C)cc1 (stereo not drawn) [Metoprolol, metoprolol]
fold increase of AUCt of metoprolol (observed) [14]: 1.53 fold | fold increase of Cmax of metoprolol (observed) [14]: 1.62 fold | metabolized fraction by CYP2D6 [13]: 0.83

COc1cccc(CCc2ccccc2OCC(CN(C)C)OC(=O)CCC(=O)O)c1 (racemic) [Sarpogrelate, (R,S)-1-{2-[2-(3-methoxyphenyl)ethyl]-phenoxy}-3-(dimethylamino)-2-propyl hydrogen succinate hydrochloride]
Tmax ([1]; humans, 100 mg oral dose): 0.889 ± 0.651 h | observed values of AUC0–24 h (range across studies) [1, 22]: 1,291–1,773 ng h/mL | observed values of Cmax (range across studies) [1, 22]: 466.0 to 781.6 ng/mL | Tmax [1, 23]: 0.67 (0.3–1.5) ^a hours | Tmax ([1]; observed, single oral 100 mg sarpogrelate hydrochloride, median (range), ref 22): 1.00 (1.0–4.0) ^a hours | observed values of AUC (range across studies) [1, 24]: 348.3 to 621.5 ng·h/mL | observed values of Cmax (range across studies) [1, 24]: 343.0 to 635.1 ng/mL | unchanged sarpogrelate in urine or feces ([1]; up to 24 hours after a 100 mg oral dose, humans): no unchanged sarpogrelate was detected | Ki [2]: 1240 nM | Log P ([15]; PBPK input, reference cell empty, apparently ref www.Chembase.cn): 1.12 | PSA ([15]; ref www.Chembase.cn): 85.3 | Lag time [16]: 0 h | fa (fraction absorbed in the gastrointestinal tract) [16]: 1.0 | CLpo (oral systemic clearance) ([5]; Calculated from clinical data): 140 L/h | inhibition of BCRP-mediated prazosin transport [6]: did not inhibit | inhibition at 1 h, 0.2 µM [6, 25]: 2.69% | inhibition at 1 h, 2 µM [6, 25]: 9.62% | inhibition at 1 h, 10 µM [6, 25]: 0.38% | plasma protein binding [7]: approximately 95% | formation of M-1 in human intestinal microsomes [17]: not observed | formation of M-1 in human blood [18]: not observed | viability at 1 h, 10 µM [19]: > 97% | microsomal CLint at 400 nM ([9]; pH 7.4, CLint for M-1 formation (carboxylesterase-mediated CLint), 400 nM sarpogrelate, HLM 0.1 mg/mL, no cofactor): 32.6 µL/min/mg | microsomal CLint at 400 nM ([9]; pH 7.5, carboxylesterase and UDPGA-dependent CLint, 400 nM sarpogrelate in HLM with UDPGA): 50 ± 7.89 µL/min/mg | inhibition at 1 h [10, 26]: < 10% | inhibition at 1 h, 0.2 µM [10, 26]: 9.18% | inhibition at 1 h, 2 µM [10, 26]: 9.72% | inhibition at 1 h, 10 µM [10, 26]: 9.95% | biopharmaceutics classification system (BCS) class [20]: Class I | viability at 1 h, 10 µM [21]: > 97%

COc1ccc2c(c1)[C@]13CCCC[C@@H]1[C@H](C2)N(C)CC3 [Dextromethorphan, dextromethorphan]
metabolized fraction by CYP2D6 [13]: 0.96
